ChEMBL document CHEMBL6092129, “Inhibiting SARS-CoV-2 viral entry by targeting spike:ACE2 interaction with O-modified quercetin derivatives” (RSC Med Chem, 2024)
Calls of active or inactive are those of the source. The rule behind the calls is not given here.

Key:
[1] = target: T1, Spike glycoprotein/Angiotensin-converting enzyme 2 (Severe acute respiratory syndrome coronavirus 2) (UniProt Q9BYF1+P0DTC2); test: Inhibition of SARS CoV-2 S1 RBD/biotinylated ACE2 (unknown origin) protein-protein interaction at 0.8 uM preincubated with S1 protein for 60 mins followed by addition of ACE2 protein measured after 60 mins by ELISA relative to control; type: protein assay; conditions: time 120.0 min
Outline: (§1)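 SARS-CoV-2 S1 RBD coated at 2 µg/mL (60 min, 37 °C), then blocked with 1% BSA in PBS pH 7.2–7.4 (30 min, 37 °C). Compound (0.8, 4.0, 20.0 or 100.0 µM) incubated 60 min at 37 °C with 0.05% DMSO–PBS vehicle control. Biotin-ACE2 solution (0.5 µg/mL) added for 60 min, then ExtrAvidin-peroxidase (40 min) and OPD (10 min, RT, dark), read at 450 nm. Three trials; IC50 from four-parameter fit (bottom 0, Hill slope 1).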

[2] = test system: HK-2; test: Nephrotoxicity against human HK-2 cells at 4.71 ppm incubated for 30 mins by LDH release based CytoTox 96 assay relative to control; type: toxicity, cell-based; conditions: hk-2, 0.5 h
[3] = test system: H9c2; test: Cardiotoxicity against rat H9c2 cells at 4.71 ppm incubated for 30 mins by LDH release based CytoTox 96 assay relative to control; type: toxicity, cell-based; conditions: h9c2, 0.5 h
[4] = target: T1, Spike glycoprotein/Angiotensin-converting enzyme 2 (Severe acute respiratory syndrome coronavirus 2); test: (§2) Inhibition of SARS CoV-2 S1 RBD/biotinylated ACE2 (unknown origin) protein-protein interaction preincubated with S1 protein for 60 mins followed by addition of ACE2 protein measured after 60 mins by ELISA; type: protein assay; conditions: time 120.0 min; outline: as §1
[5] = target: Spike glycoprotein/Angiotensin-converting enzyme 2 (Severe acute respiratory syndrome coronavirus 2, UniProt P0DTC2+Q9BYF1); test: as §2; type: protein assay; outline: as §1
Spike glycoprotein/Angiotensin-converting enzyme 2, sequence (Q9BYF1 whole entry, looked up, other chains not shown): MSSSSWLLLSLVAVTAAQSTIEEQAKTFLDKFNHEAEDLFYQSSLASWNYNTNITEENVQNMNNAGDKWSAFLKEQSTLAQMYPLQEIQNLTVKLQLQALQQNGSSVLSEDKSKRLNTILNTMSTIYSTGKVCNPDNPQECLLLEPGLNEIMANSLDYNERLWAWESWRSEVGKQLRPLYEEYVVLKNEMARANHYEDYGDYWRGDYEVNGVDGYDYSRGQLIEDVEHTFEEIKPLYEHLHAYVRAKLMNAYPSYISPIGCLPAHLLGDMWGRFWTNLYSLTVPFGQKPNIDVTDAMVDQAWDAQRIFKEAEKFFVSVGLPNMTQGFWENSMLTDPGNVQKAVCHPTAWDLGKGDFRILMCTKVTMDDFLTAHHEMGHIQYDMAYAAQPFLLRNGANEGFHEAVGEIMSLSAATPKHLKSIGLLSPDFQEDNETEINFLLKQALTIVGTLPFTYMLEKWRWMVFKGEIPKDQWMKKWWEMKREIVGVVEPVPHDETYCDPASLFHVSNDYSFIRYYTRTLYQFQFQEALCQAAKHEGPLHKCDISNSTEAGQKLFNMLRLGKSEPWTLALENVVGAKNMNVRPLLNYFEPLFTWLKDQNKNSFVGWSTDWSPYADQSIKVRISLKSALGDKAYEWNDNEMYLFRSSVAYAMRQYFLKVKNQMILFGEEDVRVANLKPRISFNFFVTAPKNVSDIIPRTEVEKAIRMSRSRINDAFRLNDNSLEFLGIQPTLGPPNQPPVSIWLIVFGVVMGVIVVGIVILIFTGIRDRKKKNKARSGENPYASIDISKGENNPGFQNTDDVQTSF

[6] = Hepatotoxicity against human HepG2 cells at 4.71 ppm incubated for 30 mins by LDH release based CytoTox 96 assay relative to control; type: toxicity, cell-based; conditions: hepg2, 0.5 h
[7] = target: T1, Spike glycoprotein/Angiotensin-converting enzyme 2 (Severe acute respiratory syndrome coronavirus 2); test: Inhibition of SARS CoV-2 S1 RBD/biotinylated ACE2 (unknown origin) protein-protein interaction at 100 uM preincubated with S1 protein for 60 mins followed by addition of ACE2 protein measured after 60 mins by ELISA relative to control; type: protein assay; conditions: time 120.0 min; outline: as §1
[8] = Hepatotoxicity against human HepG2 cells at 30.22 ppm incubated for 30 mins by LDH release based CytoTox 96 assay relative to control; type: toxicity, cell-based; conditions: hepg2, 0.5 h
[9] = test system: H9c2; test: Cardiotoxicity against rat H9c2 cells at 30.22 ppm incubated for 30 mins by LDH release based CytoTox 96 assay relative to control; type: toxicity, cell-based; conditions: h9c2, 0.5 h
[10] = test system: HK-2; test: Nephrotoxicity against human HK-2 cells at 30.22 ppm incubated for 30 mins by LDH release based CytoTox 96 assay relative to control; type: toxicity, cell-based; conditions: hk-2, 0.5 h
[11] = target: T1, Spike glycoprotein/Angiotensin-converting enzyme 2 (Severe acute respiratory syndrome coronavirus 2); test: Inhibition of SARS CoV-2 S1 RBD/biotinylated ACE2 (unknown origin) protein-protein interaction at 100 uM preincubated with S1 protein for 60 mins followed by addition of ACE2 protein measured after 60 mins by ELISA; type: protein assay; conditions: time 120.0 min; outline: as §1
[12] = Hepatotoxicity against human HepG2 cells at 1.03 ppm incubated for 30 mins by LDH release based CytoTox 96 assay relative to control; type: toxicity, cell-based; conditions: hepg2, 0.5 h
[13] = test system: HK-2; test: Nephrotoxicity against human HK-2 cells at 1.03 ppm incubated for 30 mins by LDH release based CytoTox 96 assay relative to control; type: toxicity, cell-based; conditions: hk-2, 0.5 h
[14] = test system: H9c2; test: Cardiotoxicity against rat H9c2 cells at 1.03 ppm incubated for 30 mins by LDH release based CytoTox 96 assay relative to control; type: toxicity, cell-based; conditions: h9c2, 0.5 h
[15] = test system: HK-2; test: Nephrotoxicity against human HK-2 cells at 2.07 ppm incubated for 30 mins by LDH release based CytoTox 96 assay relative to control; type: toxicity, cell-based; conditions: hk-2, 0.5 h
[16] = test system: H9c2; test: Cardiotoxicity against rat H9c2 cells at 2.07 ppm incubated for 30 mins by LDH release based CytoTox 96 assay relative to control; type: toxicity, cell-based; conditions: h9c2, 0.5 h
[17] = Hepatotoxicity against human HepG2 cells at 2.07 ppm incubated for 30 mins by LDH release based CytoTox 96 assay relative to control; type: toxicity, cell-based; conditions: hepg2, 0.5 h
[18] = test system: HK-2; test: Nephrotoxicity against human HK-2 cells at 12.09 ppm incubated for 30 mins by LDH release based CytoTox 96 assay relative to control; type: toxicity, cell-based; conditions: hk-2, 0.5 h
[19] = test system: H9c2; test: Cardiotoxicity against rat H9c2 cells at 12.09 ppm incubated for 30 mins by LDH release based CytoTox 96 assay relative to control; type: toxicity, cell-based; conditions: h9c2, 0.5 h
[20] = Hepatotoxicity against human HepG2 cells at 12.09 ppm incubated for 30 mins by LDH release based CytoTox 96 assay relative to control; type: toxicity, cell-based; conditions: hepg2, 0.5 h
[21] = test system: HK-2; test: Nephrotoxicity against human HK-2 cells at 1.54 ppm incubated for 30 mins by LDH release based CytoTox 96 assay relative to control; type: toxicity, cell-based; conditions: hk-2, 0.5 h
[22] = test system: H9c2; test: Cardiotoxicity against rat H9c2 cells at 1.54 ppm incubated for 30 mins by LDH release based CytoTox 96 assay relative to control; type: toxicity, cell-based; conditions: h9c2, 0.5 h
[23] = Hepatotoxicity against human HepG2 cells at 1.54 ppm incubated for 30 mins by LDH release based CytoTox 96 assay relative to control; type: toxicity, cell-based; conditions: hepg2, 0.5 h

## CC(=O)Oc1cc(O)c2c(=O)c(OC(C)=O)c(-c3ccc(OC(C)=O)c(O)c3)oc2c1
[1]
  inhibition: > 50%

## CCOc1cc(O)c2c(=O)c(OCC)c(-c3ccc(OCC)c(O)c3)oc2c1
[1]
  inhibition: > 50%

## O=c1c(OCc2ccc(F)cc2)c(-c2ccc(OCc3ccc(F)cc3)c(O)c2)oc2cc(OCc3ccc(F)cc3)cc(O)c12
[2]
  Activity: 1.29%
[3]
  Activity: 1.21%
[4]
  inhibition: Dose-dependent-effect
[5]
  IC50: 7.52 µM
[6]
  Activity: 0.4%

## O=C(Oc1cc(O)c2c(=O)c(OC(=O)c3ccccc3)c(-c3ccc(OC(=O)c4ccccc4)c(OC(=O)c4ccccc4)c3)oc2c1)c1ccccc1
[7]
  inhibition: < 50%

## O=c1c(O)c(-c2ccc(O)c(O)c2)oc2cc(O)cc(O)c12 [QUERCETIN]
[8]
  Activity: 1.74%
[9]
  Activity: 12.93%
[10]
  Activity: 1.56%
[11]
  inhibition: inactive

## O=C1OC2(c3ccccc31)c1cc(I)c(O)c(I)c1Oc1c2cc(I)c(O)c1I [ERYTHROSINE]
[4]
  inhibition: Dose-dependent-effect
[5]
  IC50: 6.16 µM

## C=CCOc1cc(O)c2c(=O)c(OCC=C)c(-c3ccc(OCC=C)c(OCC=C)c3)oc2c1
[4]
  inhibition: Dose-dependent-effect
[5]
  IC50: 2.22 µM
[12]
  Activity: 0%
[13]
  Activity: 0.04%
[14]
  Activity: 1.83%

## O=c1c(OCc2ccccc2)c(-c2ccc(OCc3ccccc3)c(OCc3ccccc3)c2)oc2cc(OCc3ccccc3)cc(O)c12
[7]
  inhibition: < 50%

## CCOc1cc(O)c2c(=O)c(OCC)c(-c3ccc(OCC)c(OCC)c3)oc2c1
[4]
  inhibition: Dose-dependent-effect
[5]
  IC50: 5 µM
[15]
  Activity: 5.5%
[16]
  Activity: 0.11%
[17]
  Activity: 1.47%

## O=c1c(OCc2ccc(F)cc2)c(-c2ccc(OCc3ccc(F)cc3)c(OCc3ccc(F)cc3)c2)oc2cc(OCc3ccc(F)cc3)cc(O)c12
[7]
  inhibition: < 50%

## CCCOc1cc(O)c2c(=O)c(OCCC)c(-c3ccc(OCCC)c(OCCC)c3)oc2c1
[18]
  Activity: 1.71%
[4]
  inhibition: Dose-dependent-effect
[5]
  IC50: 25.7 µM
[19]
  Activity: 1.05%
[20]
  Activity: 0.39%

## C=CCOc1cc(O)c2c(=O)c(OCC=C)c(-c3ccc(OCC=C)c(O)c3)oc2c1
[1]
  inhibition: > 50%

## CCCOc1cc(O)c2c(=O)c(OCCC)c(-c3ccc(OCCC)c(O)c3)oc2c1
[1]
  inhibition: > 50%

## CCC(=O)Oc1cc(O)c2c(=O)c(OC(=O)CC)c(-c3ccc(OC(=O)CC)c(OC(=O)CC)c3)oc2c1
[1]
  inhibition: > 50%

## CCC(=O)Oc1cc(O)c2c(=O)c(OC(=O)CC)c(-c3ccc(OC(=O)CC)c(O)c3)oc2c1
[21]
  Activity: 0.26%
[4]
  inhibition: Dose-dependent-effect
[5]
  IC50: 3.28 µM
[22]
  Activity: 1.95%
[23]
  Activity: 0.21%

## CC(=O)Oc1cc(O)c2c(=O)c(OC(C)=O)c(-c3ccc(OC(C)=O)c(OC(C)=O)c3)oc2c1
[1]
  inhibition: > 50%

## O=c1c(OCc2ccccc2)c(-c2ccc(OCc3ccccc3)c(O)c2)oc2cc(OCc3ccccc3)cc(O)c12
[1]
  inhibition: > 50%

## O=C(Oc1cc(O)c2c(=O)c(OC(=O)c3ccccc3)c(-c3ccc(OC(=O)c4ccccc4)c(O)c3)oc2c1)c1ccccc1
[1]
  inhibition: > 50%
